Experimental findings from paper PMC3327328 (Molecular Biology of the Cell, 2012) are described below.

Read-outs that look alike come from different tables or passages of the source. Square brackets hold non-standard residues; d marks the D form. Ends that are not written are not given here. Peptide text beside a SMILES is read from it. pT = C[C@@H](OP(=O)(O)O)[C@H](N)C(=O)O

Assay [1] has as its target human Survivin K62A (Homo sapiens, UniProt O15392, K62A). Kind of assay: ITC binding of histone H3 peptides to human Survivin K62A. In outline:
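ITC at pH 7.8 with recombinant human Survivin K62A (bacterially expressed, His tag thrombin-cleaved, gel-filtered) binding H3T3ph(1-4) and unmodified H3(1-4) peptides. Syringe peptide 1.2 mM, cell protein 0.1 mM, sixteen injections 180 s apart. Kd from a single-binding-site model with stoichiometry, ΔH and Ka variable. Baseline offset corrects for heats of dilution.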

The target of assay [2] is human Survivin (hs wt, class A) (Homo sapiens, UniProt O15392). Kind of assay: ITC binding of histone H3 peptides to human Survivin wild type.
The target of assay [3] is X. laevis class B Survivin (xl wt, xSurvivin-B) (Xenopus laevis, UniProt Q8JGN5). Description: ITC binding of histone H3 peptides to Xenopus Survivin class B wild type. Particulars: pH 8.2, 25°C, HEPES:citric acid:Ches, 10 mM β-mercaptoethanol, single-site model, n/b = no binding.
The target of a further assay is human Survivin H80R (Homo sapiens, UniProt O15392, H80R). Description: ITC binding of histone H3 peptides to human Survivin H80R. Particulars: pH 6.8, 25°C, HEPES:citric acid:Ches, 10 mM β-mercaptoethanol, single-site model, n/b = no binding. In outline:
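Mutant human Survivin from bacteria, Ni2+-resin purified, octahistidine tag removed by thrombin, then Superdex200. ITC at pH 6.8 in citric acid–Ches–HEPES buffer, 25°C. 1.2 mM histone H3 tail peptide titrated into 0.1 mM protein over sixteen injections 180 s apart. Kd from a single-site fit with stoichiometry, ΔH and Ka variable, using a baseline offset for dilution heats.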

The target of assay [4] is human Survivin K62A (human) (UniProt O15392). Description: ITC. (In general: In ITC the heat of successive injections is recorded.)
The target of assay [5] is human Survivin H80A (human) (UniProt O15392). Kind of assay: ITC.
The target in assay [6] is T1, human Survivin wild type (human, UniProt O15392 1-142). Kind of assay: ITC.
The target of assay [7] is T2, Xenopus laevis class B Survivin R89H (X. laevis, UniProt Q8JGN5 1-160, R89H). Kind of assay: ITC.
In assay [8] the target is human Survivin K62A (human, UniProt O15392 1-142, K62A). Description: crystal structure.
Assay [9] concerns the target T1, human Survivin wild type. Description: ITC. The source holds these as a separate data set.
For assay [10], the target named is T1, human Survivin wild type. Description: ITC. The source holds these as a separate data set.
Assay [11] has as its target T1, human Survivin wild type. Kind of assay: ITC. This is another data set of the same source.
Assay [12] deals with T1, human Survivin wild type. Description: ITC. The source holds these as a separate data set.
Assay [13] deals with T2, Xenopus laevis class B Survivin R89H. Kind of assay: ITC. This is another data set of the same source.
In assay [14] the target is T1, human Survivin wild type. Description: ITC. This is another data set of the same source.
In assay [15] the target is T1, human Survivin wild type. Kind of assay: ITC. The source holds these as a separate data set.
Assay [16] has as its target human Survivin wild type (human) (UniProt O15392). Kind of assay: ITC.

Sequence of human Survivin K62A (human) (O15392 whole entry K62A): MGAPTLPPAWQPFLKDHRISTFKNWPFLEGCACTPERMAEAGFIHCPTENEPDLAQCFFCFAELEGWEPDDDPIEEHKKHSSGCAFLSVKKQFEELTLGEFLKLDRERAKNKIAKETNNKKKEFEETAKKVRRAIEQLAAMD
T2 sequence (Q8JGN5 whole entry R89H): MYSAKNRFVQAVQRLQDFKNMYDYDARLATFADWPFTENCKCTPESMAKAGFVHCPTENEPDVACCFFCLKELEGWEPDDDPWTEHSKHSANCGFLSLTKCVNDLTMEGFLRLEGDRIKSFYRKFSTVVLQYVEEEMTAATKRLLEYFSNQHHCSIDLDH
T1 sequence (O15392 whole entry): as the sequence (O15392 whole entry K62A) above, with A62K counted along it
Sequence of human Survivin wild type (human) (O15392 whole entry): as the sequence (O15392 whole entry K62A) above, with A62K counted along it
Sequence of human Survivin H80A (human) (O15392 whole entry H80A): as the sequence (O15392 whole entry K62A) above, with A62K, H80A counted along it
Sequence of human Survivin K62A (human, UniProt O15392 1-142, K62A) (O15392 whole entry K62A): as the sequence (O15392 whole entry K62A) above
Sequence of human Survivin K62A (Homo sapiens, UniProt O15392, K62A) (O15392 whole entry K62A): as above
Sequence of human Survivin H80R (O15392 whole entry H80R): as the sequence (O15392 whole entry K62A) above, with A62K, H80R counted along it
Sequence of human Survivin (hs wt, class A) (O15392 whole entry): as the sequence (O15392 whole entry K62A) above, with A62K counted along it
Sequence of X. laevis class B Survivin (xl wt, xSurvivin-B) (Q8JGN5 whole entry): as the sequence (Q8JGN5 whole entry R89H) above, with H89R counted along it

Broadly, the Kd is the equilibrium constant for the complex coming apart. Lower therefore signals a tighter complex. Regarding `C[C@H](N)C(=O)N[C@@H](CCCNC(=N)N)C(=O)N[C@H](C(=O)N[C@@H](CCCCN)C(=O)O)[C@@H](C)O` [H3T3(1-4)] (H-ARTK-OH), the results for the Kd (on human Survivin K62A [1]; in assay [2]) were 31.3 ± 2 µM and 60.6 ± 4 µM, respectively.

Regarding `C[C@H](N)C(=O)N[C@@H](CCCNC(=N)N)C(=O)N[C@H](C(=O)N[C@@H](CCCCN)C(=O)N[C@@H](CCC(N)=O)C(=O)N[C@H](C(=O)N[C@@H](C)C(=O)N[C@@H](CCCNC(=N)N)C(=O)N[C@@H](CCCCN)C(=O)N[C@@H](CO)C(=O)N[C@H](C(=O)NCC(=O)O)[C@@H](C)O)[C@@H](C)O)[C@@H](C)O` [H3T3(1-12)], the “Kd (dissociation constant)” value (in [3]; on human Survivin H80R) was “n/b” in each case.

The term stoichiometry N denotes a count of units in the complex or per binding partner. In assay [4], “histone H3 N-terminal peptide ARTK, unmodified” displayed a Kd of 31.3 µM, a dH of -4.61 kcal/mol and a stoichiometry N of 1.22. Further, in assay [5], the Kd amounted to 236 µM, the dH was -3.3 kcal/mol and the stoichiometry N stood at 0.99.

As to ARTKQTARKSTG [histone H3 N-terminal peptide ARTKQTARKSTG, unmodified], the Kd was found to be 11.8 ± 1 µM in the assay with human Survivin wild type [6]; 5.21 ± 0.39 µM in [7]; 30.2 ± 1.2 µM in the assay with human Survivin wild type [9]; 17.1 ± 0.8 µM with human Survivin wild type [10]; 13.3 ± 0.7 µM with human Survivin wild type [11]; 21 ± 1.8 µM with human Survivin wild type [12]. Moreover, the Kd in [13] came out at 12.9 ± 1.4 µM; with human Survivin wild type [14] it was 21.4 ± 3.2 µM; with human Survivin wild type [15], 9.67 ± 0.31 µM. The dH is -2.49 ± 0.06 kcal/mol in the assay with human Survivin wild type [6]; -2.69 ± 0.04 kcal/mol in [7]; -3.43 ± 0.05 kcal/mol in the assay with human Survivin wild type [9]; -3.32 ± 0.05 kcal/mol with human Survivin wild type [10]; -3.21 ± 0.05 kcal/mol with human Survivin wild type [11]; -1.89 ± 0.04 kcal/mol with human Survivin wild type [12]. Moreover, the dH in assay [13] is -2.72 ± 0.06 kcal/mol; in the assay with human Survivin wild type [14], -4.32 ± 0.23 kcal/mol; in the assay with human Survivin wild type [15], -2.79 ± 0.02 kcal/mol. The “stoichiometry N” value is 1.26 ± 0.01 with human Survivin wild type [6]; 1.15 ± 0.01 in [7]; 1.32 ± 0.01 in the assay with human Survivin wild type [9]; 1.33 ± 0.01 with human Survivin wild type [10]; 1.36 ± 0.01 in the assay with human Survivin wild type [11]; 1.56 ± 0.02 in the assay with human Survivin wild type [12]. The “stoichiometry N” value in [13] stood at 1.34 ± 0.02; in the assay with human Survivin wild type [14], 1.37 ± 0.04; in the assay with human Survivin wild type [15], 1.29 ± 0.01. Moreover, in the assay with human Survivin K62A [8], the binding result is “binds”.

Regarding ARTK [histone H3 N-terminal peptide ARTK, unmodified], in assay [16], the Kd turned out to be 60.6 µM, the dH is -3.16 kcal/mol and the stoichiometry N was 1.27.

For AR[pT]KQTARKSTG [histone H3 N-terminal peptide ARTphKQTARKSTG, phosphorylated on T3], the dH was -5.64 ± 0.02 kcal/mol with human Survivin wild type [6]; -4.57 ± 0.04 kcal/mol in assay [7]; -4.13 ± 0.22 kcal/mol in the assay with human Survivin wild type [9]; -4.72 ± 0.06 kcal/mol with human Survivin wild type [10]; -4.65 ± 0.05 kcal/mol with human Survivin wild type [11]; -0.67 ± 0.05 kcal/mol with human Survivin wild type [12]. Further, the dH in assay [13] is -0.87 ± 0.015 kcal/mol; in the assay with human Survivin wild type [14], -6.85 ± 0.02 kcal/mol; with human Survivin wild type [15], -4.88 ± 0.03 kcal/mol. Further, the “stoichiometry N” value with human Survivin wild type [6] is 1.13 ± 0.001; in assay [7], 1.09 ± 0.004; in the assay with human Survivin wild type [9], 1.23 ± 0.02; with human Survivin wild type [10], 1.2 ± 0.01; with human Survivin wild type [11] it was 1.12 ± 0.01; in the assay with human Survivin wild type [12] it was 1.35 ± 0.06. Also, the “stoichiometry N” value came to 1.04 ± 0.01 in assay [13], 1.01 ± 0.002 in the assay with human Survivin wild type [14] and 1.03 ± 0.002 with human Survivin wild type [15].

In assay [16], AR[pT]K [histone H3 N-terminal peptide ARTphK, phosphorylated on T3] yielded a Kd of 61.7 µM, a dH of -2.12 kcal/mol and a stoichiometry N of 1.05.
